Columns and labels:
[1] = target: 11-beta-hydroxysteroid dehydrogenase 1 (Rattus norvegicus, UniProt P16232); assay: Inhibition of rat 11beta-HSD1
[2] = target: T1, 11-beta-hydroxysteroid dehydrogenase 1 (Homo sapiens, UniProt P28845); assay: Inhibition of human 11beta-HSD1
In short: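 Scintillation proximity assay on microsomes from HEK-293 cells stably transfected with human 11β-HSD1. Microsomes were incubated with NADPH and [3H]cortisone. The [3H]cortisol formed was captured by a monoclonal antibody on protein A-coated SPA beads. Compounds were first screened at […]; those giving over 50% inhibition went on to full IC50 determination. Each value comes from at least two independent experiments, with duplicates or more at each concentration.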

[3] = target: 11-beta-hydroxysteroid dehydrogenase 1 (Mus musculus) (UniProt P50172); assay: Inhibition of mouse 11beta-HSD1 expressed in HEK293 cell microsomes assessed as inhibition of [3H]cortisone conversion to [3H]cortisol at 1 uM by scintillation proximity assay; conditions: Microsome
Chain of 11-beta-hydroxysteroid dehydrogenase 1 (Mus musculus) (P50172 whole entry, looked up): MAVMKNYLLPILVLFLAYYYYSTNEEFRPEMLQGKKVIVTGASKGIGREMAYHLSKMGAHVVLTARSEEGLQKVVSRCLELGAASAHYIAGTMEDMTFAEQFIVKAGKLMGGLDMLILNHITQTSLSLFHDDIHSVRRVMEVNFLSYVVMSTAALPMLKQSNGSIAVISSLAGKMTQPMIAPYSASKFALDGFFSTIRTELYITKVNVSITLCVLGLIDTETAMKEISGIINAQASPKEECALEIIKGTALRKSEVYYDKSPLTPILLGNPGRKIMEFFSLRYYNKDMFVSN
In short: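 Primary single-concentration screen in the SPA. Mouse 11β-HSD1 HEK-293 stable-transfectant microsomes are incubated with NADPH and [3H]cortisone, and [3H]cortisol is captured by antibody-coupled protein A SPA beads. Inhibitory ratio is the average of two determinations, with deviation from the average of 10% of the average value.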

[4] = target: T2, 11-beta-hydroxysteroid dehydrogenase type 2 (Homo sapiens, UniProt P80365); assay: Inhibition of human 11beta-HSD2
T2 sequence (P80365 whole entry): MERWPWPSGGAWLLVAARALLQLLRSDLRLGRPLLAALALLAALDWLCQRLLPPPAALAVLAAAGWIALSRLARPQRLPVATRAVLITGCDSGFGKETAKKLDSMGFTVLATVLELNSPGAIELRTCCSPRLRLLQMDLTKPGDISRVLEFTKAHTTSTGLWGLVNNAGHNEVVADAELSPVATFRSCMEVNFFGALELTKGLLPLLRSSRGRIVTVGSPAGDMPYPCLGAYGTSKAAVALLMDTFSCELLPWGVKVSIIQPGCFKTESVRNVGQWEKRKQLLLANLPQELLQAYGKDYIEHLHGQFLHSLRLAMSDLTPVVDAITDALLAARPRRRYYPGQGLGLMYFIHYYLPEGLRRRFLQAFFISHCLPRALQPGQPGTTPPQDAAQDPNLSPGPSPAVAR

Homo sapiens = species: Homo sapiens; assay: selectivity ratio of IC50 for human 11beta-HSD2 to IC50 for human 11beta-HSD1
In short: (§1)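 Ratio of 11β-HSD2 IC50 to 11β-HSD1 IC50 for the same species (mouse or human). Both IC50s come from microsome-based scintillation proximity assays, averaged over at least two independent experiments with at least duplicate wells per concentration. Only compounds exceeding 50% inhibition in the primary screen were evaluated.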

[5] = target: T1, 11-beta-hydroxysteroid dehydrogenase 1; assay: Inhibition of human 11beta-HSD1 expressed in HEK293 cell microsomes assessed as inhibition of [3H]cortisone conversion to [3H]cortisol by scintillation proximity assay; set-up: species or system Microsome
In short: (§2)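 Enzyme source: microsomal fraction from HEK-293 cells stably transfected with 11β-HSD1 (human or mouse), incubated with NADPH and [3H]cortisone. The [3H]cortisol product is captured by a monoclonal antibody on protein A-coated SPA beads. IC50 is averaged over at least two independent experiments, at least duplicate per concentration.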

[6] = target: 11-beta-hydroxysteroid dehydrogenase 1 (Mus musculus, UniProt P50172); assay: Inhibition of mouse 11beta-HSD1 expressed in HEK293 cell microsomes assessed as inhibition of [3H]cortisone conversion to [3H]cortisol by scintillation proximity assay; set-up: species or system Microsome; in short: as §2
Chain of 11-beta-hydroxysteroid dehydrogenase 1 (Mus musculus, UniProt P50172) (P50172 whole entry): as the sequence (P50172 whole entry, looked up) above

[7] = target: T3, 11-beta-hydroxysteroid dehydrogenase type 2 (Mus musculus, UniProt P51661); assay: Inhibition of mouse 11beta-HSD2
T3 sequence (P51661 whole entry): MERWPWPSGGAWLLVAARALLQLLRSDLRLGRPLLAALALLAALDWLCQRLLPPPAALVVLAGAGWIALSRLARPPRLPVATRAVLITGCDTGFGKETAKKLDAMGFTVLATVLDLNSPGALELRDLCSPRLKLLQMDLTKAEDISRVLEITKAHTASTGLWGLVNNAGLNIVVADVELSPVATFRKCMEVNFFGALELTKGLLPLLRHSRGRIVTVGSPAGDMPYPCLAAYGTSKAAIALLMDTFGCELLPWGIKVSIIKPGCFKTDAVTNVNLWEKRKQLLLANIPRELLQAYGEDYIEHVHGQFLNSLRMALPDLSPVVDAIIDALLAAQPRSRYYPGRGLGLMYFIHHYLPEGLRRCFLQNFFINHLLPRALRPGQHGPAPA
In short: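 Scintillation proximity assay using microsomes containing mouse 11β-HSD2. IC50 is averaged over at least two independent experiments, with at least two replicates per concentration.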

Mus musculus = species: Mus musculus; assay: Selectivity ratio of IC50 for mouse 11beta-HSD2 to IC50 for mouse 11beta-HSD1; in short: as §1

T1 sequence (P28845 whole entry): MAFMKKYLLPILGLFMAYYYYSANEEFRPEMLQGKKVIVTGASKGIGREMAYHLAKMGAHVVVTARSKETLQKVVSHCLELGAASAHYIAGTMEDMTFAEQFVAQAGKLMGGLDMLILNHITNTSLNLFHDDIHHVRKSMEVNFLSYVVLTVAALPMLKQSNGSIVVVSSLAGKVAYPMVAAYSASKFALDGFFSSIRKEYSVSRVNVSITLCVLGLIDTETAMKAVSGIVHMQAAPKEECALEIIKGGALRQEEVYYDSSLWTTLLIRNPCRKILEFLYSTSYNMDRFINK
Chain of 11-beta-hydroxysteroid dehydrogenase 1 (Rattus norvegicus, UniProt P16232) (P16232 whole entry): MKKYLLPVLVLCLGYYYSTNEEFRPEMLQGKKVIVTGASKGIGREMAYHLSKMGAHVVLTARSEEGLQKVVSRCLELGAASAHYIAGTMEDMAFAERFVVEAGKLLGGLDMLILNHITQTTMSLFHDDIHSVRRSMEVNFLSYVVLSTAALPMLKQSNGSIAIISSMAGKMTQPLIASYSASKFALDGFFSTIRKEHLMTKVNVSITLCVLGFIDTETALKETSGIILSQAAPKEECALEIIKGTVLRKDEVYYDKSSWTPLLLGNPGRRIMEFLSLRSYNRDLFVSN

SMILES | IC50 [1] [µM] | IC50 [2] [µM] | inhibition [3] [%] | IC50 [4] [µM] | Ratio IC50 (Homo sapiens) | IC50 [5] [µM] | IC50 [6] [µM] | IC50 [7] [µM] | Ratio IC50 (Mus musculus)
C[C@@H]1CC(n2c(=O)[nH]c3ccccc32)C[C@@H](C)N1C(=O)c1cc(Cl)c(N)c(Cl)c1 (some centres undefined) | 0.039 | 0.022 | – | – | – | – | – | – | –
C=C1C[C@@]23CC[C@@H]4[C@](C)(CO)CCC[C@@]4(C)[C@@H]2CC[C@H]1C3 | – | – | 20.4 | 10 | 7 | 1.42 | 1.55 | > 1000 | > 640
